Measurements published in ChEMBL document CHEMBL1150393, “Evaluation of radiolabeled (hetero)aromatic analogues of N-(2-diethylaminoethyl)-4-iodobenzamide for imaging and targeted radionuclide therapy of melanoma” (J Med Chem, 2008).

Assays:
[1] = Partition coefficient, log P in phosphate buffer solution at pH 7.4; assay type: physicochemical
In short: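 Shake-flask partition: 50 µM [¹²⁵I]-labelled compound in phosphate buffer pH 7.4 was mixed with 2 mL n-octanol. Each phase was γ-counted, P was taken as the octanol/buffer activity ratio, and log P was reported.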

[2] = Drug excretion in mouse B16-F0 cells bearing C57BL/6 mouse urine at 0.74 to 0.92 MBq, iv after 72 hrs; assay type: ADME, organism-based; conditions: in vivo
In short: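 Urine was collected from two B16-F0 tumour-bearing C57BL6 mice for up to 72 h after iv tail-vein injection of the [¹²⁵I]-labelled compound (0.1 µmol). Samples were counted to give cumulative urinary excretion as %ID.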

[3] = Biodistribution in tumor of C57BL/6 mouse bearing mouse B16-F0 cells at 0.74 to 0.92 MBq, iv after 1 hr; assay type: ADME, organism-based, Neoplasm; conditions: in vivo
In short: (§1)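 [¹²⁵I]-labelled compound given iv by tail vein (0.1 µmol per mouse) to male C57BL6 mice bearing s.c. B16-F0 flank tumours (5 × 10⁵ cells in PBS). Two mice per time point were killed by CO₂, frozen in liquid nitrogen and cut into 40 µm cryosections, eight slices per mouse. Slice radioactivity was read on a multiwire proportional counter, converted to kBq/g and reported as %ID/g.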

[4] = Biodistribution in tumor of C57BL/6 mouse bearing mouse B16-F0 cells at 0.74 to 0.92 MBq, iv after 6 hrs; assay type: ADME, organism-based, Neoplasm; conditions: in vivo; in short: as §1
[5] = Biodistribution in tumor of C57BL/6 mouse bearing mouse B16-F0 cells at 0.74 to 0.92 MBq, iv after 24 hrs; assay type: ADME, organism-based, Neoplasm; conditions: in vivo; in short: as §1
[6] = Ratio of drug level in tumor to liver of C57BL/6 mouse bearing mouse B16-F0 cells at 0.74 to 0.92 MBq, iv after 1 hr; assay type: ADME, organism-based; conditions: in vivo
In short: (§2)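 Tumour and organ radioactive concentrations came from whole-body cryosection counting (40 µm slices, eight per mouse, two mice per time) after tail-vein injection of the [¹²⁵I]-labelled compound (0.1 µmol) into male C57BL6 mice bearing s.c. B16-F0 melanoma. Each value is the ratio of the tumour concentration to the organ concentration.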

[7] = Ratio of drug level in tumor to liver of C57BL/6 mouse bearing mouse B16-F0 cells at 0.74 to 0.92 MBq, iv after 3 hrs; assay type: ADME, organism-based; conditions: in vivo; in short: as §2
[8] = Ratio of drug level in tumor to lung of C57BL/6 mouse bearing mouse B16-F0 cells at 0.74 to 0.92 MBq, iv after 3 hrs; assay type: ADME, organism-based; conditions: in vivo; in short: as §2
[9] = Ratio of drug level in tumor to lung of C57BL/6 mouse bearing mouse B16-F0 cells at 0.74 to 0.92 MBq, iv after 6 hrs; assay type: ADME, organism-based; conditions: in vivo; in short: as §2
[10] = Ratio of drug level in tumor to brain of C57BL/6 mouse bearing mouse B16-F0 cells at 0.74 to 0.92 MBq, iv after 1 hr; assay type: ADME, organism-based; conditions: in vivo; in short: as §2
Brain = test: Biodistribution in brain of C57BL/6 mouse bearing mouse B16-F0 cells at 0.74 to 0.92 MBq, iv after 3 hrs; assay type: ADME, organism-based; conditions: in vivo
In short: (§3)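 Male C57BL6 mice with s.c. left-flank B16-F0 melanoma (5 × 10⁵ cells in PBS). Two mice per time point frozen in liquid nitrogen after CO₂ sacrifice. Eight 40 µm whole-body cryosections per mouse read by multiwire proportional counter. cpm/mm² converted to kBq/g and expressed as %ID/g.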

[11] = Biodistribution in Stomach content of C57BL/6 mouse bearing mouse B16-F0 cells at 0.74 to 0.92 MBq, iv after 3 hrs; assay type: ADME, organism-based; conditions: in vivo; in short: as §3
[12] = Biodistribution in Stomach content of C57BL/6 mouse bearing mouse B16-F0 cells at 0.74 to 0.92 MBq, iv after 6 hrs; assay type: ADME, organism-based; conditions: in vivo; in short: as §3
[13] = Biodistribution in Stomach content of C57BL/6 mouse bearing mouse B16-F0 cells at 0.74 to 0.92 MBq, iv after 24 hrs; assay type: ADME, organism-based; conditions: in vivo; in short: as §3
Liver [14] = test: Biodistribution in liver of C57BL/6 mouse bearing mouse B16-F0 cells at 0.74 to 0.92 MBq, iv after 1 hr; assay type: ADME, organism-based; conditions: in vivo; in short: as §3
Liver [15] = test: Biodistribution in liver of C57BL/6 mouse bearing mouse B16-F0 cells at 0.74 to 0.92 MBq, iv after 6 hrs; assay type: ADME, organism-based; conditions: in vivo; in short: as §3
Pancreas = test: Biodistribution in pancreas of C57BL/6 mouse bearing mouse B16-F0 cells at 0.74 to 0.92 MBq, iv after 1 hr; assay type: ADME, organism-based; conditions: in vivo; in short: as §3
Lung [16] = test: Biodistribution in lung of C57BL/6 mouse bearing mouse B16-F0 cells at 0.74 to 0.92 MBq, iv after 1 hr; assay type: ADME, organism-based; conditions: in vivo; in short: as §3
Lung [17] = test: Biodistribution in lung of C57BL/6 mouse bearing mouse B16-F0 cells at 0.74 to 0.92 MBq, iv after 3 hrs; assay type: ADME, organism-based; conditions: in vivo; in short: as §3
Lung [18] = test: Biodistribution in lung of C57BL/6 mouse bearing mouse B16-F0 cells at 0.74 to 0.92 MBq, iv after 6 hrs; assay type: ADME, organism-based; conditions: in vivo; in short: as §3
Spleen = test: Biodistribution in spleen of C57BL/6 mouse bearing mouse B16-F0 cells at 0.74 to 0.92 MBq, iv after 1 hr; assay type: ADME, organism-based; conditions: in vivo; in short: as §1
Kidney [19] = test: Biodistribution in kidney of C57BL/6 mouse bearing mouse B16-F0 cells at 0.74 to 0.92 MBq, iv after 1 hr; assay type: ADME, organism-based; conditions: in vivo; in short: as §3
Kidney [20] = test: Biodistribution in kidney of C57BL/6 mouse bearing mouse B16-F0 cells at 0.74 to 0.92 MBq, iv after 3 hrs; assay type: ADME, organism-based; conditions: in vivo; in short: as §3
Blood [21] = test: Biodistribution in blood of C57BL/6 mouse bearing mouse B16-F0 cells at 0.74 to 0.92 MBq, iv after 1 hr; assay type: ADME, organism-based; conditions: in vivo; in short: as §3
Blood [22] = test: Biodistribution in blood of C57BL/6 mouse bearing mouse B16-F0 cells at 0.74 to 0.92 MBq, iv after 3 hrs; assay type: ADME, organism-based; conditions: in vivo; in short: as §3
Blood [23] = test: Biodistribution in blood of C57BL/6 mouse bearing mouse B16-F0 cells at 0.74 to 0.92 MBq, iv after 6 hrs; assay type: ADME, organism-based; conditions: in vivo; in short: as §3
Thyroid gland [24] = test: Biodistribution in thyroid of C57BL/6 mouse bearing mouse B16-F0 cells at 0.74 to 0.92 MBq, iv after 3 hrs; assay type: ADME, organism-based; conditions: in vivo; in short: as §1
Thyroid gland [25] = test: Biodistribution in thyroid of C57BL/6 mouse bearing mouse B16-F0 cells at 0.74 to 0.92 MBq, iv after 6 hrs; assay type: ADME, organism-based; conditions: in vivo; in short: as §1
[26] = Biodistribution in uvea of C57BL/6 mouse bearing mouse B16-F0 cells at 0.74 to 0.92 MBq, iv after 1 hr; assay type: ADME, organism-based, Uveal tract; conditions: in vivo; in short: as §1
[27] = Biodistribution in uvea of C57BL/6 mouse bearing mouse B16-F0 cells at 0.74 to 0.92 MBq, iv after 3 hrs; assay type: ADME, organism-based, Uveal tract; conditions: in vivo; in short: as §1
[28] = Biodistribution in uvea of C57BL/6 mouse bearing mouse B16-F0 cells at 0.74 to 0.92 MBq, iv after 6 hrs; assay type: ADME, organism-based, Uveal tract; conditions: in vivo; in short: as §1
[29] = Biodistribution in uvea of C57BL/6 mouse bearing mouse B16-F0 cells at 0.74 to 0.92 MBq, iv after 24 hrs; assay type: ADME, organism-based, Uveal tract; conditions: in vivo; in short: as §1
Muscle tissue = test: Biodistribution in muscle of C57BL/6 mouse bearing mouse B16-F0 cells at 0.74 to 0.92 MBq, iv after 6 hrs; assay type: ADME, organism-based; conditions: in vivo; in short: as §3

Row | Structure (SMILES) | logD [1] | Activity [2] [%] | Drug uptake [3] [% ID/g] | Drug uptake [4] [% ID/g] | Drug uptake [5] [% ID/g] | Ratio [6] | Ratio [7] | Ratio [8] | Ratio [9] | Ratio [10] | Drug uptake [11] [% ID/g] | Drug uptake [12] [% ID/g] | Drug uptake (Liver [14]) [% ID/g] | Drug uptake (Liver [15]) [% ID/g] | Drug uptake (Pancreas) [% ID/g] | Drug uptake (Lung [16]) [% ID/g] | Drug uptake (Lung [17]) [% ID/g] | Drug uptake (Lung [18]) [% ID/g] | Drug uptake (Spleen) [% ID/g] | Drug uptake (Kidney [19]) [% ID/g] | further results
1 | CCN(CC)CCNC(=O)c1cc2c([125I])cccc2cn1.Cl.Cl | 1.65 | 49.9 | 7.3 | 7.9 | 7.1 | 1.88 | 3.52 | 2.58 | 3.86 | 24.23 | 19.05 | 28.44 | 3.86 | 1.54 | 2.39 | 3.68 | 2.76 | 2.05 | 2.83 | 4.62 | Drug uptake (Brain): 0.09 % ID/g; Drug uptake [13]: 0.75 % ID/g; Drug uptake (Kidney [20]): 2.66 % ID/g; Drug uptake (Blood [21]): 2.15 % ID/g; Drug uptake (Blood [22]): 2.65 % ID/g; Drug uptake (Blood [23]): 2.17 % ID/g; Drug uptake (Thyroid gland [24]): 35.71 % ID/g; Drug uptake (Thyroid gland [25]): 48.93 % ID/g; Drug uptake [26]: 18.08 % ID/g; Drug uptake [27]: 13.87 % ID/g; Drug uptake [28]: 18.02 % ID/g; Drug uptake [29]: 14.55 % ID/g
2 | CCN(CC)CCNC(=O)c1cnc2cc([125I])ccc2n1.Cl.Cl | 1.12 | 70.2 | 17 | 40.7 | 21.7 | 1.29 | 3.12 | 4.87 | 9.13 | 7.26 | 20.33 | 21.09 | 13.18 | 7.53 | 7.6 | 7.83 | 5.68 | 4.46 | 14.21 | 16.46 | Drug uptake (Brain): 1.03 % ID/g; Drug uptake (Muscle tissue): 0.87 % ID/g; Drug uptake (Kidney [20]): 9.3 % ID/g; Drug uptake (Blood [21]): 3.45 % ID/g; Drug uptake (Blood [22]): 2.91 % ID/g; Drug uptake (Blood [23]): 3.09 % ID/g; Drug uptake (Thyroid gland [24]): 39.76 % ID/g; Drug uptake (Thyroid gland [25]): 83.77 % ID/g; Drug uptake [26]: 33.82 % ID/g; Drug uptake [27]: 24.79 % ID/g; Drug uptake [28]: 32.3 % ID/g; Drug uptake [29]: 32.44 % ID/g
3 | CCN(CC)CCNC(=O)c1ccc2cncc([125I])c2n1.Cl.Cl | 0.51 | 68.9 | 23.2 | 11.4 | 8.4 | 5.92 | 6.1 | 7.41 | 9.03 | 27.14 | 9.76 | 9.17 | 3.92 | 1.49 | 1.78 | 2.36 | 1.87 | 1.26 | 5.38 | 4.01 | Drug uptake [13]: 0.62 % ID/g; Drug uptake (Muscle tissue): 0.24 % ID/g; Drug uptake (Kidney [20]): 1.51 % ID/g; Drug uptake (Blood [21]): 2.21 % ID/g; Drug uptake (Blood [22]): 1.88 % ID/g; Drug uptake (Blood [23]): 1.36 % ID/g; Drug uptake (Thyroid gland [24]): 41.44 % ID/g; Drug uptake (Thyroid gland [25]): 56.95 % ID/g; Drug uptake [26]: 24.11 % ID/g; Drug uptake [27]: 20.3 % ID/g; Drug uptake [28]: 13.15 % ID/g; Drug uptake [29]: 10 % ID/g
